Experimental findings from ChEMBL document CHEMBL4706516, “Development of dual inhibitors targeting pyruvate dehydrogenase kinases and human lactate dehydrogenase A: High-throughput virtual screening, synthesis and biological validation” (Eur J Med Chem, 2020) are described below.

The target in test [1] is T1, L-lactate dehydrogenase A chain (Homo sapiens, UniProt P00338). The experiment in a line: Inhibition of LDHA (unknown origin) in presence of NADH and sodium pyruvate at 10 uM by enzymatic assay relative to parent compound. Summed up: (§1)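 LDHA at 5 nM final in buffer of 150 mM Tris-HCl pH 7.4 with EDTA and 0.01% Tween-20, compounds in 1% DMSO. Reaction started with substrate solution, final NADH 0.06 mM and sodium pyruvate 0.2 mM. After 10 min at room temperature, plates read at 340 nm. Screening done at a single concentration of 10.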

Test [2] is filed under the species Sus scrofa. The experiment in a line: Inhibition of pig PDK assessed as catalytic activity at 10 uM by PDC assay.
In test [3] the test system is A549. The experiment in a line: Antiproliferative activity against human A549 assessed as cell growth inhibition at 20 uM measured after 72 hrs by MTT assay. Type of test: functional. Summed up: (§2)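 A549 cells grown in DMEM with 10% FBS and 1% penicillin/streptomycin, 5% CO2, humidified; exponential-phase cells used. Cells seeded at 2000/well, exposed to compound for 72 h, then MTT added and incubated 4 h before readout. Single-concentration screening at […]; EC50 values calculated from two independent experiments.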

The target of test [4] is T1, L-lactate dehydrogenase A chain. As to the kind of experiment: Inhibition of LDHA (unknown origin) in presence of NADH and sodium pyruvate measured after 10 mins by enzymatic assay. Summed up:
as §1

The nature of test [5]: Inhibition of pig PDK assessed as catalytic activity measured after 30 mins by microplate reader based assay. The arrangement: species or system Sus scrofa. Summed up: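 Pig PDC preincubated 30 min at 37 °C in Mops pH 7.20 buffer with EDTA, KCl, MgCl2, acetyl-CoA, NADH, DTT and NaF. Kinase reaction started by adding ATP-containing buffer with or without compound; ATP-free wells serve as no-PDK controls. Reaction run 3 min at 37 °C, then stopped with ADP and pyruvate. Remaining PDC activity measured at 340 nm in Tris pH 7.8 with TPP, NAD+, pyruvate and CoA. IC50 is the mean of three independent experiments.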

Test [6] has as its system A549. As to the kind of experiment: Anticancer activity against human A549 assessed as cell growth inhibition measured after 72 hrs by MTT assay. The test is classed as functional, cell-based. Conditions: A549, 72 h. Summed up:
as §2

In test [7] the test system is A549. As to the kind of experiment: Metabolic modulatory effect in human A549 cells assessed as decrease in lactate formation measured after 4 hrs by Flex analyzer. To be noted: dose 10-40 µM. Type of test: functional, cell-based. The method in brief:
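A549 cells, 2 × 10^5 per well, plated overnight, then treated at […] for 4 h at 37 °C. Medium collected and centrifuged 10 min at 10000 rpm to remove debris. Lactate in the medium measured on a Nova Bioprofile Flex analyzer.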

For test [8], the system named is A549. As to the kind of experiment: Metabolic modulatory effect in human A549 cells assessed as increase in oxygen consumption rate at 10 to 40 uM measured after 4 hrs by seahorse XF24 extracellular flux analyzer assay. Conditions: dose 10-40 µM. Type of test: functional, cell-based.

In general, inhibition refers to the drop in the measured response relative to a control, in per cent. A word on the IC50: it is the concentration that gives 50% inhibition. As usually defined, the EC50 is the midpoint of the concentration-response curve.

Active and inactive are the calls of the source. The rule behind the calls is not given here. Where only a bound is given, the exact number is not on record here.

`CCOC(=O)C(=O)N1CCN(c2nc(C(C)C)c3c(c2C#N)CCC3)CC1`: the inhibition entry in test [1] was “Active”. In addition, the inhibition in test [2] was found to be 50%. The inhibition entry in test [3] was “inactive”.

Turning to `Cc1occc(=O)c1OCC(=O)N1CCN(c2ccccn2)CC1`, the IC50 in test [4] and in test [5] was over 10 µM each time.

Turning to `Cc1occc(=O)c1OCC(=O)N1CCN(c2ccccc2F)CC1`, the IC50 in test [4] and in test [5] was over 10 µM in each case.

With `COc1ccc(N2CCN(C(=O)COc3c(C)occc3=O)CC2)cc1`, the IC50 is 0.56 µM in test [4] and over 10 µM in test [5].

As for `Cc1nc(N2CCN(C(=O)C(=O)NCCO)CC2)c(C#N)c2c1CCCC2`, in test [1], the inhibition result was “Active”. Besides, the inhibition in test [2] stood at 50%. Besides, the inhibition result in test [3] was “inactive”.

On to `Cc1occc(=O)c1OCCN1CCN(C(=O)c2ccccc2F)CC1`, for which the concentration for half-maximal inhibition (IC50) is 3.4 µM in test [4] and 5.9 µM in test [5]. For the same compound, in test [6], the EC50 was over 20 µM.

For the compound `Cc1ccccc1N1CCN(C(=O)COc2c(C)occc2=O)CC1`, the IC50 in test [4] and in test [5] was over 10 µM each time.

In the case of `O=C(CN1C(=O)c2ccccc2N2C(=O)c3ccccc3C12)NCCNc1ncccn1` (stereo unspecified), in test [1], the inhibition result was “Active”. In addition, the inhibition in test [2] amounted to 50%. For the same compound, in test [3], the inhibition at 20 µM worked out at 50%.

For the compound `Cc1occc(=O)c1OCCN1CCN(C(=O)c2ccc(F)cc2)CC1`, the concentration for half-maximal inhibition (IC50) in test [4] turned out to be 0.15 µM; in test [5], 0.8 µM. Besides, in test [6], the EC50 stood at 13.2 µM. The Activity result in test [7] is “Dose-dependent effect”. Also, in test [8], the result was Active.

As for `Cc1occc(=O)c1OCC(=O)N1CCN(c2ccc(F)cc2)CC1`, the IC50 in test [4] turned out to be 3.7 µM; in test [5] it was 1.4 µM.

`CC(C)c1nc(N2CCN(C(=O)C(=O)NCCO)CC2)c(C#N)c2c1CCC2`: the inhibition entry in test [1] is “Active”. The inhibition in test [2] was found to be 50%. For the same compound, the inhibition entry in test [3] was “inactive”.

On to `Cc1occc(=O)c1OCCN1CCN(C(=O)C(Cl)Cl)CC1`, for which the concentration for half-maximal inhibition (IC50) in test [4] and in test [5] was over 10 µM throughout.

On to `CC1(C)Cc2c(C#N)c(N3CCN(C(=O)C(=O)NCCO)CC3)nc(-c3ccccc3)c2CO1`, for which the inhibition entry in test [1] was “Active”. In test [2], the inhibition turned out to be 50%. Also, the inhibition result in test [3] was “inactive”.

Consider `Cc1occc(=O)c1OCC(=O)N1CCN(c2ccc([N+](=O)[O-])cc2)CC1`, for which the half-inhibitory concentration (IC50) in test [4] was 6.9 µM; in test [5] it was 0.8 µM.

Take `CCOC(=O)C(=O)N1CCN(c2nc(-c3ccccc3)c3c(c2C#N)CC(C)(C)OC3)CC1`: in test [1], the inhibition entry is “Active”. In test [2], the inhibition amounted to 50%. The inhibition result in test [3] is “inactive”.

With `Cc1occc(=O)c1OCCN1CCN(C(=O)c2ccc(C(F)(F)F)cc2)CC1`, the IC50 in test [4] was found to be 4.7 µM; in test [5] it was 5.1 µM. For the same compound, the EC50 in test [6] is over 20 µM.

Regarding `COc1cccc(N2CCN(C(=O)COc3c(C)occc3=O)CC2)c1`, the results for the IC50 in test [4] and in test [5] were 4.6 µM and over 10 µM, respectively.

Turning to `Cc1occc(=O)c1OCC(=O)N1CCN(c2cccc(Cl)c2)CC1`, the inhibition in test [2] turned out to be 50%. Further, the inhibition at 20 µM in test [3] was 51%. In addition, the half-inhibitory concentration (IC50) came to 5.9 µM in test [4] and 9.1 µM in test [5]. Also, in test [6], the EC50 was determined as 18.5 µM.

Consider `COc1cccc(N2CCN(C(=O)COc3coc(C)cc3=O)CC2)c1`, for which, in test [1], the inhibition result is “Active”. In addition, the inhibition in test [2] turned out to be 50%. Moreover, the inhibition entry in test [3] was “inactive”.

With `Cc1occc(=O)c1OCC(=O)N1CCN(C(c2ccccc2)c2ccccc2)CC1`, the half-inhibitory concentration (IC50) in test [4] was 7.3 µM; in test [5] it was over 10 µM.

As for `Cc1cccc(C(=O)N2CCN(CCOc3c(C)occc3=O)CC2)c1`, the half-maximal inhibitory concentration (IC50) in test [4] is 7.7 µM; in test [5], over 10 µM.

For the compound `Cc1occc(=O)c1OCC(=O)N1CCN(c2ccccc2)CC1`, the IC50 is over 10 µM in test [4] and 1.8 µM in test [5].

As for `Cc1occc(=O)c1OCC(=O)N1CCN(c2ccccc2[N+](=O)[O-])CC1`, the concentration for half-maximal inhibition (IC50) in test [4] was over 10 µM; in test [5] it was 6.3 µM.

In the case of `COc1cc(OC)cc(N2CCN(C(=O)COc3c(C)occc3=O)CC2)c1`, the half-maximal inhibitory concentration (IC50) in test [4] and in test [5] was over 10 µM in each case.

Turning to `CCOC(=O)C(=O)N1CCN(c2nc(C)c3c(c2C#N)CCCC3)CC1`, the inhibition result in test [1] is “Active”. Besides, the inhibition in test [2] turned out to be 50%. In test [3], the inhibition result is “inactive”.

With `Cc1occc(=O)c1OCCN1CCN(C(=O)c2ccccc2[N+](=O)[O-])CC1`, the IC50 is over 10 µM in test [4] and 3 µM in test [5].

For `Cc1cc(C)cc(N2CCN(C(=O)COc3c(C)occc3=O)CC2)c1`, the figures for the IC50 in test [4] and in test [5] were over 10 µM and 8.1 µM, respectively.

In the case of `Cc1occc(=O)c1OCC(=O)N1CCN(c2ncccn2)CC1`, the IC50 in test [4] and in test [5] was over 10 µM in each case.

Turning to `Cc1occc(=O)c1OCCN1CCN(C(=O)c2ccco2)CC1`, the IC50 in test [4] came to 0.7 µM; in test [5], 1.6 µM. In test [6], the 50% effective concentration (EC50) turned out to be 15.7 µM. For the same compound, the Activity result in test [7] is “Dose-dependent effect”. Besides, the outcome in test [8] was Active.

For the compound `Cc1occc(=O)c1OCCN1CCN(C(=O)c2ccc(Cl)cc2)CC1`, the IC50 in test [4] is 2.7 µM; in test [5] it was 3.9 µM. In addition, the EC50 in test [6] was over 20 µM.

In the case of `Cc1occc(=O)c1OCCN1CCN(C(=O)c2ccccc2)CC1`, the figures for the IC50 in test [4] and in test [5] were 2.8 µM and over 10 µM, respectively.

For `Cc1occc(=O)c1OCC(=O)N1CCN(c2cccc(F)c2)CC1`, the concentration for half-maximal inhibition (IC50) was over 10 µM in test [4] and 1 µM in test [5].

Regarding `COc1cccc(C(=O)N2CCN(CCOc3c(C)occc3=O)CC2)c1`, the 50% inhibitory concentration (IC50) in test [4] and in test [5] was over 10 µM each time.
